Test results published in ChEMBL document CHEMBL4406834, “Phenylthiazoles with nitrogenous side chain: An approach to overcome molecular obesity” (Eur J Med Chem, 2019).
Activity calls are given as the source filed them.

How the values were obtained:
Pseudomonas aeruginosa [1] = experiment: Antibacterial activity against Pseudomonas aeruginosa ATCC 27853; type: functional
Staphylococcus aureus [2] = experiment: Antibacterial activity against methicilline-resistant Staphylococcus aureus NRS386 USA700 after 18 to 20 hrs by CLSI-based broth microdilution assay; type: functional
Summary of the method: (§1)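 Broth microdilution per CLSI. Strains grown aerobically overnight on tryptone soy agar at 37 °C, adjusted to 0.5 McFarland, then diluted in cation-adjusted Mueller-Hinton broth to about 5 × 10^5 CFU/mL. Compounds (10 mg/mL DMSO stocks) serially diluted. Incubated aerobically at 37 °C for 18-20 h. MIC is the lowest concentration with no visible growth.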

Staphylococcus aureus [3] = experiment: Bactericidal activity against methicilline-resistant Staphylococcus aureus NRS123 USA400 incubated for 18 to 20 hrs followed by replating on tryptic soy agar plate and further incubated for 18 to 24 hrs by CLSI-based broth microdilution assay; type: functional
Summary of the method: (§2)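 MBC: after the broth microdilution MIC (CAMHB, ~5 × 10^5 CFU/mL, 37 °C, 18-20 h), 4 µL from wells without growth plated onto tryptic soy agar. Plates incubated 37 °C for 18-20 h. MBC is the lowest concentration giving 99.9% reduction in growth.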

Staphylococcus aureus [4] = experiment: Bactericidal activity against methicillin-resistant Staphylococcus aureus USA400 assessed as reduction in bacterial burden at 5 times MIC after 4 hrs by time kill assay; type: functional, organism-based
Staphylococcus aureus [5] = experiment: Bactericidal activity against methicilline-resistant Staphylococcus aureus NRS384 USA300 incubated for 18 to 20 hrs followed by replating on tryptic soy agar plate and further incubated for 18 to 24 hrs by CLSI-based broth microdilution assay; type: functional; summary of the method: as §2
Staphylococcus aureus [6] = experiment: Bactericidal activity against methicilline-sensitive Staphylococcus aureus NRS-107 incubated for 18 to 20 hrs followed by replating on tryptic soy agar plate and further incubated for 18 to 24 hrs by CLSI-based broth microdilution assay; type: functional; summary of the method: as §2
Enterococcus faecium [7] = experiment: Bactericidal activity against vancomycin-resistant Enterococcus faecium ATCC 700221 incubated for 18 to 20 hrs followed by replating on tryptic soy agar plate and further incubated for 18 to 24 hrs by CLSI-based broth microdilution assay; type: functional; summary of the method: as §2
Staphylococcus aureus [8] = experiment: Bactericidal activity against methicilline-resistant Staphylococcus aureus NRS386 USA700 incubated for 18 to 20 hrs followed by replating on tryptic soy agar plate and further incubated for 18 to 24 hrs by CLSI-based broth microdilution assay; type: functional; summary of the method: as §2
[9] = tested on: Staphylococcus epidermidis; experiment: Bactericidal activity against methicillin-resistant Staphylococcus epidermidis NRS101 incubated for 18 to 20 hrs followed by replating on tryptic soy agar plate and further incubated for 18 to 24 hrs by CLSI-based broth microdilution assay; type: functional
[10] = Aqueous solubility of the compound in phosphate buffered saline assessed as concentration that produces no precipitate measured as OD at 540 nm; type: physicochemical
Staphylococcus aureus [11] = experiment: Antibacterial activity against methicilline-resistant Staphylococcus aureus NRS-119 after 18 to 20 hrs by CLSI-based broth microdilution assay; type: functional; summary of the method: as §1
Enterococcus faecalis [12] = experiment: Bactericidal activity against vancomycin-resistant Enterococcus faecalis ATCC 51299 incubated for 18 to 20 hrs followed by replating on tryptic soy agar plate and further incubated for 18 to 24 hrs by CLSI-based broth microdilution assay; type: functional; summary of the method: as §2
Enterococcus faecium [13] = experiment: Antibacterial activity against vancomycin-resistant Enterococcus faecium ATCC 700221 after 18 to 20 hrs by CLSI-based broth microdilution assay; type: functional; summary of the method: as §1
Staphylococcus aureus [14] = experiment: Antibacterial activity against methicilline-resistant Staphylococcus aureus NRS385 USA500 after 18 to 20 hrs by CLSI-based broth microdilution assay; type: functional; summary of the method: as §1
Staphylococcus aureus [15] = experiment: Antibacterial activity against vancomycin-resistant Staphylococcus aureus 12 after 18 to 20 hrs by CLSI-based broth microdilution assay; type: functional; summary of the method: as §1
Acinetobacter baumannii [16] = experiment: Bactericidal activity against Acinetobacter baumannii ATCC 19606; type: functional; settings: ATCC 19606 = CIP 70.34 = JCM 6841
Escherichia coli [17] = experiment: Antibacterial activity against Escherichia coli BW25113; type: functional
Escherichia coli [18] = experiment: Bactericidal activity against Escherichia coli ATCC 25922; type: functional
Staphylococcus aureus [19] = experiment: Bactericidal activity against Staphylococcus aureus ATCC BAA42 incubated for 18 to 20 hrs followed by replating on tryptic soy agar plate and further incubated for 18 to 24 hrs by CLSI-based broth microdilution assay; type: functional; summary of the method: as §2
Listeria monocytogenes = experiment: Bactericidal activity against Listeria monocytogenes ATCC 19111 incubated for 18 to 20 hrs followed by replating on tryptic soy agar plate and further incubated for 18 to 24 hrs by CLSI-based broth microdilution assay; type: functional
Staphylococcus aureus [20] = experiment: Antibacterial activity against Staphylococcus aureus ATCC BAA42 after 18 to 20 hrs by CLSI-based broth microdilution assay; type: functional; summary of the method: as §1
Staphylococcus aureus [21] = experiment: Antibacterial activity against methicilline-sensitive Staphylococcus aureus ATCC 6538 after 18 to 20 hrs by CLSI-based broth microdilution assay; type: functional; summary of the method: as §1
Acinetobacter baumannii [22] = experiment: Antibacterial activity against Acinetobacter baumannii ATCC 19606; type: functional; settings: ATCC 19606 = CIP 70.34 = JCM 6841
[23] = tested on: Staphylococcus epidermidis; experiment: Antibacterial activity against methicillin-resistant Staphylococcus epidermidis NRS101 after 18 to 20 hrs by CLSI-based broth microdilution assay; type: functional; summary of the method: as §1
Pseudomonas aeruginosa [24] = experiment: Antibacterial activity against Pseudomonas aeruginosa ATCC 15442; type: functional
Streptococcus pneumoniae [25] = experiment: Antibacterial activity against cephalosporin-resistant Streptococcus pneumoniae ATCC 51916 after 18 to 20 hrs by CLSI-based broth microdilution assay; type: functional; summary of the method: as §1
[26] = Safety index, ratio of non-toxic concentration for human Caco2 cells to MIC for methicillin-resistant Staphylococcus aureus NRS384 USA300; type: toxicity
Summary of the method: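 Caco-2 cells exposed to compound in triplicate at 32, 64 and 128 µg/mL for 2 h, then MTS reagent for 4 h, absorbance at OD490. Viability expressed as percent of DMSO control. Highest non-toxic concentration divided by the broth microdilution MIC against MRSA USA300.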

Staphylococcus aureus [27] = experiment: Bactericidal activity against methicilline-sensitive Staphylococcus aureus ATCC 6538 incubated for 18 to 20 hrs followed by replating on tryptic soy agar plate and further incubated for 18 to 24 hrs by CLSI-based broth microdilution assay; type: functional; summary of the method: as §2
Staphylococcus aureus [28] = experiment: Bactericidal activity against vancomycin-resistant Staphylococcus aureus 12 incubated for 18 to 20 hrs followed by replating on tryptic soy agar plate and further incubated for 18 to 24 hrs by CLSI-based broth microdilution assay; type: functional; summary of the method: as §2
Escherichia coli [29] = experiment: Bactericidal activity against TolC-deficient Escherichia coli JW55031; type: functional
Pseudomonas aeruginosa [30] = experiment: Bactericidal activity against Pseudomonas aeruginosa ATCC 27853; type: functional
Staphylococcus aureus [31] = experiment: Bactericidal activity against vancomycin-resistant Staphylococcus aureus 10 incubated for 18 to 20 hrs followed by replating on tryptic soy agar plate and further incubated for 18 to 24 hrs by CLSI-based broth microdilution assay; type: functional; summary of the method: as §2
Escherichia coli [32] = experiment: Bactericidal activity against Escherichia coli BW25113; type: functional
Klebsiella pneumoniae = experiment: Bactericidal activity against Klebsiella pneumoniae BAA-1706; type: functional
Streptococcus pneumoniae [33] = experiment: Antibacterial activity against methicillin-resistant Streptococcus pneumoniae ATCC 700677 after 18 to 20 hrs by CLSI-based broth microdilution assay; type: functional; summary of the method: as §1
Enterococcus faecalis [34] = experiment: Antibacterial activity against vancomycin-resistant Enterococcus faecalis ATCC 51299 after 18 to 20 hrs by CLSI-based broth microdilution assay; type: functional; summary of the method: as §1
Staphylococcus aureus [35] = experiment: Bactericidal activity against methicilline-resistant Staphylococcus aureus NRS-119 incubated for 18 to 20 hrs followed by replating on tryptic soy agar plate and further incubated for 18 to 24 hrs by CLSI-based broth microdilution assay; type: functional; summary of the method: as §2

C/C(=N\NC(=N)N)c1sc(-c2ccc(N3CCCCC3)cc2)nc1C
16: selectivity ratio [26]
32 µg/mL: MBC (Enterococcus faecium [7]) | MIC (Escherichia coli [17]) | MIC (Acinetobacter baumannii [22]) | MBC (Escherichia coli [29])
active: inhibition (Staphylococcus aureus [4])
8 µg/mL: MBC (Staphylococcus aureus [6]) | MBC [9] | MIC (Enterococcus faecium [13]) | MIC (Staphylococcus aureus [14]) | MIC [23] | MIC (Streptococcus pneumoniae [25]) | MBC (Staphylococcus aureus [27]) | MIC (Streptococcus pneumoniae [33])
> 64 µg/mL: MIC (Pseudomonas aeruginosa [1]) | MIC (Pseudomonas aeruginosa [24]) | MBC (Pseudomonas aeruginosa [30])
480 µM: solubility kinetic [10]
4 µg/mL: MIC (Staphylococcus aureus [2]) | MIC (Staphylococcus aureus [11]) | MIC (Staphylococcus aureus [15]) | MIC (Staphylococcus aureus [20]) | MIC (Staphylococcus aureus [21])
64 µg/mL: MBC (Enterococcus faecalis [12]) | MBC (Acinetobacter baumannii [16]) | MBC (Escherichia coli [18]) | MBC (Escherichia coli [32]) | MBC (Klebsiella pneumoniae)
16 µg/mL: MBC (Staphylococcus aureus [3]) | MBC (Staphylococcus aureus [5]) | MBC (Staphylococcus aureus [8]) | MBC (Staphylococcus aureus [19]) | MBC (Listeria monocytogenes) | MBC (Staphylococcus aureus [28]) | MBC (Staphylococcus aureus [31]) | MIC (Enterococcus faecalis [34]) | MBC (Staphylococcus aureus [35])

C/C(=N\NC(=N)N)c1sc(-c2ccc(N3CCCC(C)C3)cc2)nc1C (centres undefined)
32 µg/mL: MBC (Enterococcus faecium [7]) | MBC (Enterococcus faecalis [12]) | MBC (Acinetobacter baumannii [16]) | MIC (Escherichia coli [17]) | MBC (Escherichia coli [18]) | MIC (Acinetobacter baumannii [22]) | MBC (Escherichia coli [32]) | MBC (Klebsiella pneumoniae)
8: selectivity ratio [26]
16 µg/mL: MBC (Staphylococcus aureus [3]) | MBC (Staphylococcus aureus [5]) | MBC (Staphylococcus aureus [6]) | MBC (Staphylococcus aureus [19]) | MBC (Staphylococcus aureus [27]) | MBC (Escherichia coli [29]) | MBC (Staphylococcus aureus [31]) | MBC (Staphylococcus aureus [35])
435 µM: solubility kinetic [10]
active: inhibition (Staphylococcus aureus [4])
4 µg/mL: MIC (Enterococcus faecium [13]) | MIC [23]
8 µg/mL: MIC (Staphylococcus aureus [2]) | MBC (Staphylococcus aureus [8]) | MBC [9] | MIC (Staphylococcus aureus [11]) | MIC (Staphylococcus aureus [14]) | MIC (Staphylococcus aureus [15]) | MBC (Listeria monocytogenes) | MIC (Staphylococcus aureus [20]) | MIC (Staphylococcus aureus [21]) | MIC (Streptococcus pneumoniae [25]) | MBC (Staphylococcus aureus [28]) | MIC (Streptococcus pneumoniae [33]) | MIC (Enterococcus faecalis [34])
> 64 µg/mL: MIC (Pseudomonas aeruginosa [1]) | MIC (Pseudomonas aeruginosa [24]) | MBC (Pseudomonas aeruginosa [30])
